FXIa inh 1536: human FXIa protease inhibitors, primary screen, biochemical, 1536-well. purified FXIa, Boc-Glu-Ala-Arg-AMC fluorogenic substrate. inhibition, % at 5 µM. 220,000 tested, 0.14% active. AID 798, 2007;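 active = inhibition of at least 40%; inactive = inhibition below 40%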;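 note: fluorescence of freed AMC excited at 355 nm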
FXIIa inh 1536: human FXIIa protease inhibitors, primary screen, biochemical, 1536-well | Coagulation factor XII (Homo sapiens), P00748 | purified FXIIa, Boc-QGR-AMC fluorogenic substrate, 2 h | inhibition, % at 5 µM | 220,000 tested, 0.3% active | AID 800, 2007; in the data active = inhibition above about 40%
Target sequence (P00748 20-372 limits assumed): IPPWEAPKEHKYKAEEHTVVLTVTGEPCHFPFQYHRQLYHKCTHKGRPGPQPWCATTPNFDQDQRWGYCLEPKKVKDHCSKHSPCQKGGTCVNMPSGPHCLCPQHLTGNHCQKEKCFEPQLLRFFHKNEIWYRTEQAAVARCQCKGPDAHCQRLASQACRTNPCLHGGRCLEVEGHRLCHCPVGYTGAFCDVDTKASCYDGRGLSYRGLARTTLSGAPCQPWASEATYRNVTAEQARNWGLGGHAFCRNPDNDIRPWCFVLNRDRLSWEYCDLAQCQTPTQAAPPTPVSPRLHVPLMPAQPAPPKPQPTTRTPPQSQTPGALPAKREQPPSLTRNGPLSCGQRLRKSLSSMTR
Target sequence (P00748 373-615 limits assumed): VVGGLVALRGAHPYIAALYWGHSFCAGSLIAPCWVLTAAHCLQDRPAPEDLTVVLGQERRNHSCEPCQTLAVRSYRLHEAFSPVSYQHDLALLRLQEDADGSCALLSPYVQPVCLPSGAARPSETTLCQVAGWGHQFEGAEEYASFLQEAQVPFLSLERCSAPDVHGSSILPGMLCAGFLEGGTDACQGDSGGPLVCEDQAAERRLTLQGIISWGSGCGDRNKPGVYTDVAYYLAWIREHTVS
Rce1 inh: yeast Rce1p protease inhibitors, primary screen, biochemical, fluorescence, cell-free homogeneous; CAAX prenyl protease 2 (Saccharomyces cerevisiae (strain ATCC 204508 / S288c)), Q03530; yeast membranes, quenched prenylated peptide cleavage fluorescence; calls only; 290,000 tested, 0.27% active;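 active = fall in fluorescence gain of 50% or more versus controls, with final raw signal at or below 3038400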
thrombin 1536: human alpha-thrombin inhibitors, primary screen, counter-screen for coagulation protease inhibitor project, biochemical, 1536-well, fluorogenic AMC substrate. Prothrombin (Homo sapiens), P00734. Boc-VPR-AMC fluorogenic substrate cleavage. inhibition, % at 5 µM. 220,000 tested, 0.26% active;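 active = inhibition at or above 40%; inactive = inhibition below 40%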
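System: Human alpha-thrombin protein | Medium: pH 7.5 Tris (50 mM) with NaCl 150 mM, Tween 20 0.05% | Times: Enzyme reaction carried out at room temperature | Detection: AMC fluorescence, 355/460 nm | Evaluation: Percent inhibition scaled between no-compound controls and no-enzyme blanks | Benchmarks: Enzyme without compound as high, wells lacking enzyme as low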
CTSL1 counter: Fasciola hepatica cathepsin L1 inhibitors, primary screen, counter-screen for PFM18AAP inhibitor project, biochemical, QFRET, fluorogenic peptide substrate; recombinant F. hepatica cathepsin L1, Z-Leu-Arg-MCA fluorescence; inhibition, % at 5.96 µM; 300,000 tested, 0.49% active; AID 1906, 2009;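 active = inhibition above the mean of all tested compounds plus 3 SD, set per screening campaign, cut at about 17% in these data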
hK5 inh: human KLK5 protease inhibitors, primary screen, biochemical, 1536-well. inhibition, % at 5 µM. Kallikrein-5 (Homo sapiens), Q9Y337. 210,000 tested, 0.59% active. recombinant hK5, fluorogenic AMC substrate cleavage. AID 873, 2007;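 active = inhibition of 40% or more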
A number is an active result; i = inactive; nt = no result shown; + = active, no number. The list is not random: actives were taken first. Their share in the collection is about 1.4%.

SMILES	FXIa inh 1536	FXIIa inh 1536	Rce1 inh	thrombin 1536	CTSL1 counter	hK5 inh
O=C(O)CCCC(=O)N1N=C(c2ccccc2)CC1c1cccs1 (stereo unspecified)	49	i	i	i	i	i
Cc1cc(C)cc(OCC(=O)Nc2ccc(N3CCCC3)cc2)c1	i	45.2	i	i	i	i
CC(O)CN=c1cc(-c2ccccc2)oc2ccc(Cl)cc12 (stereo unspecified)	i	i	i	i	i	68.0
COc1ccc(CC(=O)N2CCC(Nc3nc4ccccc4n3Cc3ccc(F)cc3)CC2)cc1	i	i	i	i	i	60
Cc1csc(NC(=O)C(NC(=O)c2ccccc2F)C(C)C)n1 (stereo unspecified)	i	i	i	i	i	i
O=C(c1cccs1)n1nc(-c2ccc(Cl)cc2)nc1NCc1ccco1	i	i	i	i	i	i
COc1ccc(/C=C/C(=O)Oc2cccc(/C=N/NC(=O)COc3c(C)cccc3C)c2)cc1	i	i	i	i	i	i
CC(=O)NC(CC(=O)OC(C)C(=O)Nc1ncc(Cl)cc1Cl)c1ccccc1 (stereo unspecified)	nt	nt	i	nt	i	nt
CSc1ccc(/C=C(/NC(=O)c2ccccc2)C(=O)NCCN2CCOCC2)cc1	nt	nt	i	nt	i	nt
O=C(O)Cn1c(SCCOc2ccccc2)nc2ccccc21	i	i	nt	i	i	41.9
CC(C)CN=c1cc(-c2ccccc2)oc2ccc(Cl)cc12	i	i	nt	i	i	i
CN(C)/C=N/c1nc2nccc(-c3ccc(F)cc3)n2n1	i	i	+	i	i	i
Cc1ccc(-c2nnc(N)s2)cc1	i	i	i	i	i	i
CCC(=O)n1nc(-c2cccnc2)nc1NCc1ccc(OC)cc1	i	i	i	99.6	i	i
O=C(CSc1nnnn1-c1ccc2c(c1)OCCO2)OC1CCCCC1	i	i	nt	i	78	i
COc1ccc(/C=N\NS(=O)(=O)c2ccc(Cl)cc2)cc1COc1ccccc1[N+](=O)[O-]	i	i	i	85	i	47
CCOC(=O)C1=C(CN2CCN(C(=O)c3ccco3)CC2)NC(=O)NC1c1ccccc1 (stereo unspecified)	nt	nt	i	nt	i	nt
CC(c1ccc(F)cc1)n1c(-c2cccs2)n[nH]c1=S (stereo unspecified)	i	nt	i	i	i	71
CSc1ccccc1C(=O)N(C)Cc1ccccc1	i	i	nt	i	i	i
Cc1c(C(=O)NNC(=S)Nc2ccc(S(N)(=O)=O)cc2)oc2ccccc12	nt	nt	i	nt	i	nt
CCN(CC)CCNC(=O)c1cn(CCOC)c(=O)c2c1c1ccccc1n2C	nt	nt	i	nt	i	nt
Cc1ccsc1/C=N/NC(=O)c1nnn(-c2nonc2N)c1C(C)C	nt	nt	+	nt	i	nt
CCC(CO)n1c(SCc2cc(=O)oc3cc(C)ccc23)nc2ccccc2c1=O (stereo unspecified)	i	42	i	i	i	i
Cc1ccc(C(=O)NCC(=O)OCC(=O)/C=C2\N(C)c3ccccc3C2(C)C)cc1C	i	i	i	i	i	i
CCOC(=O)c1cc2sccc2n1CC(=O)N1c2ccccc2CC1C (stereo unspecified)	i	48	i	i	i	i
SMILES	FXIa inh 1536	FXIIa inh 1536	Rce1 inh	thrombin 1536	CTSL1 counter	hK5 inh
CC(=O)n1c(-c2ccccc2)c(-c2ccccc2)n(C)c1=O	nt	nt	i	nt	i	nt
CS(=O)(=O)n1nc(-c2cccnc2)nc1NCc1ccccc1	i	i	i	i	i	i
O=C1c2cccnc2Oc2ccc(Cl)cc2N1Cc1ccc(F)cc1	i	i	i	i	i	43.8
COc1cccc(-c2nnc(SCC(=O)Nc3ccc4c(c3)OCCO4)n2Cc2ccco2)c1	i	i	i	42	i	47
OC1C2(Cc3ccccc3)CN3CCN(C2)CC1(Cc1ccccc1)C3 (stereo unspecified)	i	i	i	i	i	110
Cc1ccc(CNC(=O)CSc2nc3ccsc3c(=O)n2NC(=O)c2ccccc2)cc1	i	i	i	i	i	i
COc1ccc(NS(=O)(=O)c2ccc3oc(=O)c4[nH]c(=O)c(=O)n(C)c4c3c2)cc1	nt	nt	+	nt	i	nt
CCn1cc(S(=O)(=O)N2CCc3ccccc3C2)cn1	nt	nt	i	nt	i	nt
CCN(CC)CCCNC(=S)N1CCN(c2nc(-c3ccccc3)cs2)CC1	nt	nt	i	nt	i	nt
O=c1[nH]c2ccc(Cl)cc2c(-c2ccccc2)c1N1CCOCC1	i	i	i	42.6	i	i
CC(C)(C)C(=O)C[n+]1ccc(C(N)=O)cc1	i	i	+	i	i	i
CCOc1ccc(-n2c(SCc3ccc([N+](=O)[O-])cc3)nnc2-c2ccc(OC)cc2)cc1	i	i	+	i	i	i
COc1cc2c(cc1OC)C(c1cc(Br)c(OC)c(OC)c1)CC(=O)N2 (stereo unspecified)	nt	nt	i	nt	nt	nt
COc1ccccc1CNC(=O)c1c(N)n(CCCN2CCOCC2)c2nc3ccccc3nc12	i	i	i	i	nt	i
O=C(CC(Nc1ccc(F)cc1)C(=O)OCC(=O)c1cccs1)c1ccccc1 (stereo unspecified)	i	i	i	50	i	i
Cc1cc(C)n2nc(SCC(=O)NC3CCCCC3)nc2n1	nt	nt	i	nt	i	nt
CCC1CCCCN1CCCNC(=O)c1cn(CC)c2ccc(S(=O)(=O)N(C)C3CCCCC3)cc2c1=O (stereo unspecified)	nt	nt	i	nt	i	nt
COc1ccc(F)cc1S(=O)(=O)N1CC(C)CC(C)C1 (stereo unspecified)	i	i	i	i	i	i
CCCOc1ccc(C(=O)NC(C)C(=O)O)cc1 (stereo unspecified)	i	40.0	i	i	i	i
CCN(CC)S(=O)(=O)c1ccc2c(c1)c(=O)c(C(=O)NCc1ccc3c(c1)OCO3)cn2C	i	i	i	64	i	i
Cc1ccccc1C(=O)N1CCC(C(=O)N(CC(C)C)c2c(N)n(Cc3ccccc3)c(=O)[nH]c2=O)CC1	nt	nt	i	nt	i	nt
O=C(COc1ccc2c(c1)OCO2)Nc1ccccc1C(F)(F)F	i	i	i	i	i	i
O=C(O)CNC(=O)c1nc(-c2ccccc2)n(-c2ccccc2)n1	i	i	i	i	i	i
COc1ccc(/C=C/c2c(-c3ccc(OC)cc3)sc3ccc(N4CCOCC4)cc23)cc1	nt	nt	i	nt	i	nt
Cc1cc(NS(=O)(=O)c2ccccc2)c([N+](=O)[O-])cc1C	i	i	+	i	i	i
SMILES	FXIa inh 1536	FXIIa inh 1536	Rce1 inh	thrombin 1536	CTSL1 counter	hK5 inh
C/C(CC1CC(COCC(C)C)OC1=O)=N\NC(N)=S (stereo unspecified)	i	i	i	i	i	i
O=C(CSc1ccccn1)NCc1ccc2c(c1)OCO2	i	i	i	i	17	i
CC(=O)c1ccccc1NC(=O)CN1C(=O)CS/C1=C\c1nc(-c2ccc(C)cc2)cs1	i	i	i	i	17.8	i
COCCn1c(SCC(=O)c2ccc3c(c2)OCCO3)nnc1-c1ccco1	i	i	i	i	i	i
CC1COC(=O)C(NNc2ccc(Cl)c(Cl)c2)=N1 (stereo unspecified)	i	i	i	i	i	i
COC(=O)c1ccc(C(=O)OC)c(NC(=O)CN(c2ccccc2)S(=O)(=O)N(C)C)c1	i	i	i	i	37	i
CCN(CC)S(=O)(=O)c1ccc2c(c1)c(=O)c(C(=O)NCCOC)cn2C	i	i	i	i	i	i
Cc1ccc(/C(O)=C2/C(=O)C(=O)N(CCN3CCOCC3)C2c2cccs2)cc1 (stereo unspecified)	i	i	i	i	i	i

Bioassay records: PubChem, several laboratories
